Screens deposited in PubChem BioAssay by several laboratories.
Sampled rows, rich in hits. Any-hit rate of the full collection: about 4.9%.
STAT1 activator – increases IFN-gamma driven STAT1 reporter signal; activation (% of control), % at 5.5 µM; NIH 3T3 STAT1-luciferase reporter, luminescence; 100% = IFN-gamma alone, no compound; 200,000 compounds, 2.6% hits;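 active = activation above the screen-wide mean activation plus 3 SD, cut at about 130% in these data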;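 note: raw ratio to IFN-gamma control signal so 100% means no change and 0% no light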
STAT1 inh – STAT1 signaling inhibition; NIH 3T3 STAT1-luciferase reporter, IFN-gamma, luminescence; inhibition, % at 5.5 µM; 200,000 compounds, 0.35% hits; AID 920;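 active = inhibition above a set limit, the mean inhibition across all tested compounds plus 3 SD, cut at about 34% in these data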;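 note: 0% = IFN-gamma with DMSO and 100% = IFN-gamma with 300 µM nifuroxazide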
STAT3 inh – reduces IL-6 driven STAT3 reporter signal | U3A cells, IL-6 STAT3-luciferase reporter, luminescence; host cell line lacks STAT1 | inhibition, % at 5.5 µM | 190,000 compounds, 0.89% hits;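 active = inhibition above the mean inhibition across all screened compounds plus 3 SD, cut at about 44% in these data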;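 note: 0% = DMSO only wells and 100% = 100 µM nifuroxazide control wells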
APP 5'UTR act – activates APP 5'UTR luciferase reporter. activation, % at 2 µM. 190,000 compounds, 1% hits. SH-SY5Y APP 5'UTR luciferase reporter, luminescence; zero percent = DMSO vehicle wells;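 active = activation above a set limit, based on mean plus 3 SD of controls, cut at about 140% in these data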
NF-kB expr up – NF-kB expression increase, human neuronal cells; NF-kB reporter expression; active compounds read high; fold change at 12.5 µM; 190,000 compounds, 1.6% hits; AID 1239; in the data active = fold change above about 3.3
STAT3 activator – increases IL-6 driven STAT3 reporter signal | activation (% of control), % at 5.6 µM | U3A cells, IL-6 STAT3-luciferase reporter, luminescence; 100% = signal with IL-6 EC80 alone | 190,000 compounds, 0.91% hits;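 active = activation above the screen-wide mean of compound activation plus 3 SD, cut at about 130% in these data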;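 note: 0% = background luminescence of wells with medium and substrate only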
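Material: STAT3-luciferase reporter U3A cells; Probe or stimulus: IL-6 (33 ng/mL); Incubation: compound pre-incubation 1 h before IL-6, then 6 h stimulation at 37 °C; Technique: luminescence from STAT3-driven luciferase reporter; Evaluation: % activation versus median of IL-6-stimulated wells; Controls: IL-6-only high control.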
Starred values were filed as active, the others as inactive; nt = no result shown.

SMILES	STAT1 activator	STAT1 inh	STAT3 inh	APP 5'UTR act	NF-kB expr up	STAT3 activator
Cc1cc(OCc2cn3cccnc3n2)ccc1Cl	130.7*	-34.4	1.5	37.5	2.15	96.7
Nc1nnc(-c2cc3ccccc3oc2=O)s1	131.1*	-33.2	-3.6	20.2	1.89	104.2
COc1cc(SC)ccc1C(=O)Nc1ccccc1	135.3*	-38.2	-21.1	58.1	3.66*	122.1
Cc1cccc(NC(=S)NCCc2ccc3c(c2)OCCO3)c1C	109.5	-10.3	0.9	16.9	0.92	104.4
On1nnc2c3ccccc3c3ccccc3c21	94.2	4.2	3.9	11.0	1.04	99.6
Clc1ccccc1-c1nc(-c2cccnc2)no1	129.0*	-31.5	-21.2	110.7	1.41	119.8
CCC(=O)Nc1cccc(C(=O)/C=C/c2cccs2)c1	102.2	-2.1	20.7	45.5	2.63	88.8
Cc1cc(C)c(S(=O)(=O)N(C)CC(=O)NCc2ccncc2)c(C)c1	92.7	5.9	-3.4	-16.9	0.88	106.0
O=C(NC(=S)Nc1ccc2c(c1)OCCO2)c1ccc(F)cc1Cl	131.1*	-35.2	-9.2	13.1	2.04	112.5
COc1ccc(-c2cc(O)cc(O)c2)cc1	101.6	-1.8	-2.8	102.9	3.84*	103.2
CCOC(=O)c1cc(CC)sc1NC(=O)COC(=O)c1cc[n+]([O-])cc1	99.2	-2.4	-2.9	-5.0	1.02	106.4
N=c1oc2cc(O)ccc2cc1C(=O)Nc1ccccn1	110.1	-11.2	-2.7	-9.6	1.42	107.6
COc1ccc(/C(N)=N/OC(=O)c2ccco2)cc1OC	148.9*	-54.9	10.6	79.5	2.89	92.9
COc1ccc(N(CCCN2C(=O)c3cccc4cccc(c34)C2=O)C(=O)c2cccnc2)cc1	97.0	1.8	-10.2	31.2	0.8	109.7
Cc1ccc(OCCN2CCN(C(=O)CCC(=O)Nc3nnc(C)s3)CC2)cc1	109.1	-10.0	4.4	-8.0	1.24	99.8
COc1cccc(Cn2cc(C(=O)NCCN(C)C)nn2)c1	103.4	-4.9	1.9	13.8	1.37	101.4
O=C(CCNC(=O)Cn1ccc2ccccc2c1=O)NCCc1ccccc1Cl	105.3	-5.9	8.5	-5.0	1.43	95.7
O=CN(c1ccccc1)c1ccc2ccccc2c1	99.5	-1.6	-7.7	7.0	1.39	109.7
Nc1ccc(Nc2nc(-c3cc4ccccc4oc3=O)cs2)cc1	144.2*	-50.3	25.4	94.8	8.98*	80.2
CCCCNc1ncnc2c1cnn2-c1ccc(C)cc1C	109.7	-9.4	-7.3	-6.3	1.1	106.1
Fc1ccc(-c2cnc(-c3cccs3)o2)cc1	142.1*	-46.8	-9.6	69.5	1.83	110.6
COc1nc(N/N=C/c2ccccc2F)nc(N2CCCCC2)n1	94.4	2.1	19.5	13.5	1.01	90.0
CCOC(=O)C1=C(C)Nc2ccccc2N=C1NC(=O)Cc1ccc(OC)cc1	93.3	7.4	2.8	1.4	0.91	102.3
CCOc1cc(C(=S)N2CCOCC2)ccc1OS(=O)(=O)c1ccccc1	91.8	9.2	6.0	-8.3	0.91	97.1
COc1ccc(C(=O)Cc2ccc(F)cc2)c(OC)c1	138.5*	-43.6	5.6	46.1	1.94	98.5
SMILES	STAT1 activator	STAT1 inh	STAT3 inh	APP 5'UTR act	NF-kB expr up	STAT3 activator
Cc1cc(/C=c2/sc3nc4ccccc4n3c2=O)c(C)n1-c1ccccn1	22.6	85.9*	104.4*	-59.8	0.17	12.7
CC/C(=N/NC(=O)c1ccc(Br)o1)c1ccc(Cl)cc1	130.8*	-34.9	-7.7	-4.9	1.37	111.1
COC(=O)c1ccc(NC(=S)NCCCn2ccnc2)cc1	99.1	-0.4	-4.1	-14.4	1.03	108.1
Cc1ccc(C(=O)/C=C/c2c[nH]c3ccccc23)cc1	118.4	-20.5	12.3	62.5	3.47*	99.1
COc1ccc(C(=O)Oc2c(CN3CCOCC3)cc(Cl)c3cccnc23)cc1	92.6	8.1	2.9	-37.6	27.6*	100.7
O=C(c1ccc(Cl)s1)N1CCN(c2nc3ccccc3s2)CC1	88.9	12.4	35.8	-2.5	0.85	74.4
CC1SC(c2ccc(F)cc2)NC1=O (configuration not stated)	97.2	3.6	6.7	-15.6	1.19	96.2
Nn1c(SCc2ccccc2)nnc1-c1ccccn1	131.1*	-34.1	-5.3	36.4	2.01	108.9
O=C(Oc1ccc(-c2cnc3ccccc3n2)cc1)c1cc([N+](=O)[O-])ccc1Cl	103.1	-3.4	-3.3	71.1	1.69	109.1
N#CC1=C(N)Nc2nc3ccccc3n2C1c1ccc(Cl)cc1 (configuration not stated)	111.1	-12.5	13.6	-0.1	1.6	90.1
CCOC(=O)COC(=O)c1ccc(O)cc1	109.9	-9.1	-8.0	15.1	1.34	110.3
O=S(=O)(c1ccc2c(c1)OCCO2)N1CCC(c2nc3ccccc3[nH]2)CC1	99.5	0.6	17.8	10.0	0.94	90.2
CCOC(=O)CN(C(=O)COc1ccc2c(C)cc(=O)oc2c1)c1ccc(OCC)cc1	102.7	-2.5	3.7	8.8	nt	102.2
CCCc1ccc(OCc2ccc(C(=O)Nc3cccc(C)n3)o2)c(OC)c1	138.1*	-43.0	7.6	8.0	1.14	99.5
O=C(Nc1ccc2c(c1)OCCO2)c1cncc(Br)c1	123.6	-25.6	41.8	157.3*	4.88*	65.8
Cn1c(-c2cc(Br)ccc2O)n[nH]c1=S	104.2	-3.1	4.7	-7.8	0.99	101.6
Cc1cc(C)n(CC(O)COc2ccc3ccccc3c2)n1 (configuration not stated)	133.4*	-38.6	1.0	19.3	2.22	102.2
CC(C)(C)c1ccc(S(=O)(=O)CCc2ccccn2)cc1	128.9*	-31.5	-14.6	12.3	1.72	115.5
CSc1ccc(/C=N/Nc2ccc(Cl)c(C(=O)O)c2)cc1	106.9	-6.6	-5.3	139.1*	12.3*	104.8
COc1ccc(CNC(=O)c2c(C)nc3ccccn23)cc1	91.3	16.2	24.3	7.1	0.77	81.3
O=C(NC(Nc1nc2ccc([N+](=O)[O-])cc2s1)(C(F)(F)F)C(F)(F)F)c1cccnc1	59.2	45.6*	70.7*	-1.4	0.48	42.4
CCOc1ccc(C(=O)Nc2cccc(NC(=O)c3cccs3)c2)cc1[N+](=O)[O-]	90.0	11.2	9.7	-9.6	0.53	91.5
CC(=O)Nc1ccc(N=NN2CCOCC2)cc1	116.6	-19.1	-10.9	11.8	1.86	110.4
O=C(CSc1ncccn1)N/N=C/c1ccccc1[N+](=O)[O-]	105.6	-6.1	1.7	8.3	1.13	102.8
CCN(CC)S(=O)(=O)c1cc(NC(=O)c2ccc(Br)s2)ccc1C	138.2*	-41.1	19.0	34.0	1.17	90.7
CSc1ccc(/C=N/n2c(C)cc(C)cc2=O)cc1	130.5*	-33.2	14.6	18.7	2.36	89.6
CC(=O)N1CCc2cc(N=NC3=C(O)CC(C)(C)CC3=O)ccc21	131.7*	-35.8	5.4	109.0	0.92	101.2
